{"source": "ChEMBL document CHEMBL4613269", "about": "“2-((4-Arylpiperazin-1-yl)methyl)benzonitrile Derivatives as Orally Available Inhibitors of Hepatitis C Virus with a Novel Mechanism of Action” (J Med Chem, 2020)", "key": {"[1]": {"test_system": "Hepatitis C virus", "test": "Antiviral activity against HCV genotype 2a pseudoparticle infected in human Huh7.5 cells assessed as reduction in viral replication", "assay_type": "functional, organism-based", "details": "Hepacivirus hominis; subtype 2a", "outline": "(§1)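 Genotype 1b or 2a HCV pseudoparticles made by co-transfecting HEK 293T cells with envelope and luciferase-reporter HIV plasmids; input standardized by luciferase. Huh7.5 cells co-incubated with compound and HCVpp for 4 h at 37°C, washed, then luciferase read at 72 h.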"}, "[2]": {"test_system": "Influenza A virus", "test": "Antiviral activity against influenza A virus H3N2/95-359 infected in MDCK cells assessed as reduction in virus-induced cytopathic effect incubated for 48 hrs by Reed-Muench method", "assay_type": "functional, organism-based", "details": "H3N2/95-359, MDCK"}, "[3]": {"test": "AUC (0 to 72 hrs) in beagle dog at 15 mg/kg, po measured after 0.08 to 72 hrs post dose by LC-MS/MS analysis", "assay_type": "ADME, organism-based, Canis lupus familiaris", "design": "time < 72 hr, dose 15 mg/kg, route oral", "details": "in vivo", "outline": "(§2)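 Single dose to fasted (12 h) animals: oral gavage 15 mg/kg as suspension in 0.5% CMC-Na, or iv 5 mg/kg dissolved in citric acid buffer pH 5.0 with 2.5% DMSO. Jugular vein blood on heparin at 0.08 (iv only) to 72 h. Plasma assayed by LC-MS/MS; parameters from noncompartmental analysis.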"}, "[4]": {"test_system": "Hepatitis C virus", "test": "Resistance index, ratio of EC50 for antiviral activity against HCV with glycoprotein E1 F291V mutant infected in human Huh7.5 cells to EC50 for Antiviral activity against HCV with wild type glycoprotein E1 infected in human Huh7.5 cells", "assay_type": "functional, Hepacivirus hominis", "outline": "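Huh7.5 cells seeded at 3×10^4/cm² and incubated 24 h, then infected with wild-type or E1 F291V mutant HCV while simultaneously treated with compound in eight-step 1:5 serial dilutions, run in triplicate. Intracellular HCV RNA was read by qRT-PCR at 72 h (2^-ΔCT, normalized to GAPDH). EC50 by Reed & Muench; the index is mutant EC50 over wild-type EC50.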"}, "[5]": {"test_system": "Hepatitis C virus", "test": "Antiviral activity against HCV expressing NS5B S282T mutant by qRT-PCR analysis based by Reed-Muench method", "assay_type": "functional, organism-based, Hepacivirus hominis", "outline": "(§3)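 Huh7.5 cells seeded at 3×10^4/cm², infected 24 h later with wild-type or mutant HCV stock while compound or solvent was added at the same time. Intracellular HCV RNA measured by qRT-PCR at 72 h, normalised to GAPDH, 2^-ΔCT method. EC50 by Reed & Muench from eight-step 1:5 serial dilutions, triplicate wells.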"}, "[6]": {"test": "Drug level in beagle dog at 5 mg/kg, iv measured after 24 hrs post dose by LC-MS/MS analysis", "assay_type": "ADME, organism-based, Canis lupus familiaris", "details": "in vivo, read-out: Drug uptake", "outline": "as §2"}, "[7]": {"test": "Apparent Volume of distribution in beagle dog at 5 mg/kg, iv measured after 0.08 to 72 hrs post dose by LC-MS/MS analysis", "assay_type": "ADME, organism-based, Canis lupus familiaris", "details": "in vivo, read-out: Vz", "outline": "as §2"}, "[8]": {"test": "Cmax in Sprague-Dawley rat at 5 mg/kg, iv measured after 0.08 to 72 hrs post dose by LC-MS/MS analysis", "assay_type": "ADME, organism-based", "design": "dose 5 mg/kg, route intravenous", "details": "in vivo", "outline": "as §2"}, "[9]": {"test": "Drug level in beagle dog at 15 mg/kg, po measured after 72 hrs post dose by LC-MS/MS analysis", "assay_type": "ADME, organism-based, Canis lupus familiaris", "details": "in vivo, read-out: Drug uptake", "outline": "as §2"}, "[10]": {"test_system": "Hepatitis C virus", "test": "Antiviral activity against HCV GS4.3 infected in human Huh7.5 cells assessed as reduction in viral replication at 1 uM simultaneously treated with viral infection for 15 mins to 2 hrs and measured after 72 hrs by In-Cell Western assay", "assay_type": "functional, organism-based", "details": "Hepacivirus hominis", "outline": "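Huh7.5 cells infected with HCV while incubated with compound, either for 4 h across a concentration series or at 1.0 µM for varied times down to 15 min. Supernatant then replaced with fresh medium. Intracellular Core protein measured by In-Cell Western at 72 h.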"}, "[11]": {"test": "Clearance in beagle dog at 5 mg/kg, iv measured after 0.08 to 72 hrs post dose by LC-MS/MS analysis", "assay_type": "ADME, organism-based, Canis lupus familiaris", "details": "in vivo", "outline": "as §2"}, "[12]": {"test_system": "Hepatitis C virus", "test": "Induction of HCV GS4.3 viral particles inactivation infected in human Huh7.5 cells assessed as reduction in viral protein levels at 1 uM pre-incubated with virus for 2 hrs before viral infection and measured after 72 hrs by Western blot assay", "assay_type": "functional, organism-based", "details": "Hepacivirus hominis", "outline": "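Huh7.5 cells inoculated with HCV stock pre-treated 2 h with 1.0 μM compound, then diluted 20-fold (final 0.05 μM). Control stocks were treated with 0.05 μM or 1.0 μM. Intracellular proteins were extracted and analysed by western blot at 72 h, with HCV Core/actin ratio normalized to control.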"}, "[13]": {"test": "Apparent Volume of distribution in Sprague-Dawley rat at 5 mg/kg, iv measured after 0.08 to 72 hrs post dose by LC-MS/MS analysis", "assay_type": "ADME, organism-based", "details": "in vivo, read-out: Vz", "outline": "as §2"}, "[14]": {"test": "Clearance in Sprague-Dawley rat at 15 mg/kg, po measured after 0.08 to 72 hrs post dose by LC-MS/MS analysis", "assay_type": "ADME, organism-based", "details": "in vivo", "outline": "as §2"}, "[15]": {"test_system": "Hepatitis C virus", "test": "Antiviral activity against wild type HCV by qRT-PCR analysis based by Reed-Muench method", "assay_type": "functional, organism-based, Hepacivirus hominis", "outline": "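Huh7.5 cells seeded 24 h, then infected with wild-type (or mutant) HCV with compound added at the same time. Incubated 72 h. Intracellular HCV RNA measured by qRT-PCR, 2^-ΔCt method, normalized to GAPDH. Eight-step 1:5 serial dilutions in triplicate; EC50 by Reed & Muench; three independent experiments.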"}, "[16]": {"test": "Toxicity in Kunming mouse assessed as effect on body weight at 250 to 1000 mg/kg dosed via single oral gavage and measured on day 7 post treatment", "assay_type": "organism-based", "details": "in vivo", "outline": "(§4)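 Kunming mice, 4 groups of n = 6 (3 male, 3 female). Fasted from 12 h before to 1 h after dosing. Single oral gavage of 250, 500 or 1000 mg/kg suspended in 0.5% CMC-Na, or vehicle alone. Followed for 7 days: survival, body weight before and at day 7. Day-7 blood taken for AST, ALT, urea nitrogen and creatinine.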"}, "[17]": {"test": "Apparent Volume of distribution in Sprague-Dawley rat at 15 mg/kg, po measured after 0.08 to 72 hrs post dose by LC-MS/MS analysis", "assay_type": "ADME, organism-based", "details": "in vivo", "outline": "as §2"}, "[18]": {"test": "Clearance in Sprague-Dawley rat at 5 mg/kg, iv measured after 0.08 to 72 hrs post dose by LC-MS/MS analysis", "assay_type": "ADME, organism-based", "details": "in vivo", "outline": "as §2"}, "[19]": {"test_system": "Hepatitis C virus", "test": "Antiviral activity against HCV expressing NS3 A156T mutant by qRT-PCR analysis based by Reed-Muench method", "assay_type": "functional, organism-based, Hepacivirus hominis", "outline": "as §3"}, "[20]": {"test": "Toxicity in Kunming mouse assessed as effect on ALT level at 250 to 1000 mg/kg dosed via single oral gavage and measured on day 7 post treatment", "assay_type": "organism-based", "details": "in vivo", "outline": "as §4"}, "[21]": {"test": "Tmax in Sprague-Dawley rat at 15 mg/kg, po measured after 0.08 to 72 hrs post dose by LC-MS/MS analysis", "assay_type": "ADME, organism-based", "details": "in vivo"}, "[22]": {"test_system": "Hepatitis C virus", "test": "Antiviral activity against HCV genotype 1b pseudoparticle infected in human Huh7.5 cells assessed as reduction in viral replication", "assay_type": "functional, organism-based", "details": "Hepacivirus hominis; subtype 1b", "outline": "as §1"}, "[23]": {"test": "Half life in beagle dog at 5 mg/kg, iv measured after 0.08 to 72 hrs post dose by LC-MS/MS analysis", "assay_type": "ADME, organism-based, Canis lupus familiaris", "details": "in vivo"}}, "note": "The source made the active and inactive calls. No cut-off for these calls is given here."}
{"smiles": "CN(C)CCN(C)c1ccc(C#N)c(CN2CCN(c3ccc(Cl)cc3)CC2)c1", "values": [{"measurement": "Activity", "setting": "[1]", "result": "Dose-dependent effect"}, {"measurement": "EC50", "setting": "[2]", "result": "> 2470", "unit": "nM"}, {"measurement": "AUC(0-t) at 72 h", "setting": "[3]", "result": 1280, "unit": "ng·h/mL"}, {"measurement": "Ratio EC50", "setting": "[4]", "result": 20}, {"measurement": "EC50", "setting": "[5]", "result": 4.4, "unit": "nM"}, {"measurement": "concentration at 24 h", "setting": "[6]", "result": 6.16, "unit": "ng/mL"}, {"measurement": "Vd", "setting": "[7]", "result": 49.2, "unit": "L/kg"}, {"measurement": "Cmax", "setting": "[8]", "result": 617, "unit": "ng/mL"}, {"measurement": "concentration at 72 h", "setting": "[9]", "result": 0.69, "unit": "ng/mL"}, {"measurement": "Activity", "setting": "[10]", "result": "Active"}, {"measurement": "clearance", "setting": "[11]", "result": 79.2, "unit": "mL/min/kg"}, {"measurement": "Activity", "setting": "[12]", "result": "inactive"}, {"measurement": "Vd", "setting": "[13]", "result": 20.1, "unit": "L/kg"}, {"measurement": "CL/F", "setting": "[14]", "result": 37.4, "unit": "mL/min/kg"}, {"measurement": "EC50", "setting": "[15]", "result": 3, "unit": "nM"}, {"measurement": "Activity", "setting": "[16]", "result": "Non-Toxic"}, {"measurement": "Vz", "setting": "[17]", "result": 34.83407, "unit": "L/kg"}, {"measurement": "clearance", "setting": "[18]", "result": 18.1, "unit": "mL/min/kg"}, {"measurement": "EC50", "setting": "[19]", "result": 1.9, "unit": "nM"}, {"measurement": "Activity", "setting": "[20]", "result": "Non-Toxic"}, {"measurement": "Tmax", "setting": "[21]", "result": 3.08, "unit": "h"}, {"measurement": "Activity", "setting": "[22]", "result": "Dose-dependent effect"}, {"measurement": "half-life", "setting": "[23]", "result": 7.28, "unit": "h"}]}
